Measured values from ChEMBL document CHEMBL1148871, “Novel potent antimitotic heterocyclic ketones: synthesis, antiproliferative activity, and structure-activity relationships” (Bioorg Med Chem Lett, 2007).

Columns and labels:
CCRF-CEM = assay: Antiproliferative activity against human CEM cells; assay type: functional, cell-based
MCF7 = assay: Antiproliferative activity against human MCF7 cells; assay type: functional, cell-based
Bel-7402 = assay: Antiproliferative activity against human Bel7402 cells; assay type: functional, cell-based
MOLT-3 = assay: Antiproliferative activity against human Molt3 cells; assay type: functional, cell-based
PC-3 = assay: Antiproliferative activity against human PC3 cells; assay type: functional, cell-based
[1] = Antiproliferative activity against human DND1 cells; assay type: functional, cell-based
DU-145 = assay: Antiproliferative activity against human DU145 cells; assay type: functional, cell-based
Tubulin (Homo sapiens) [2] = biological target: T1, Tubulin (Homo sapiens) (UniProt P68371+Q9H4B7+P0DPH7+P68366+Q13509+Q71U36+P04350+Q3ZCM7+P07437+P68363+Q9BQE3+Q6PEY2+Q13885+Q9BVA1+Q9BUF5); assay: Inhibition of tubulin polymerization; assay type: protein-complex assay
Summary of the method: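 Purified […] in reaction buffer with GTP and Mg²⁺ was incubated for assembly with or without test compound (1–5 uM), with vincristine or paclitaxel (20 uM) as controls. Assembly was read as OD at 340 nm every 2 min. Each point is the mean of two independent experiments.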

Tubulin (Homo sapiens) [3] = biological target: T1, Tubulin (Homo sapiens); assay: Inhibition of tubulin polymerization at 20 uM; assay type: protein-complex assay

Question: Which IC50 (CCRF-CEM) does the source give for `COc1cc(C(=O)c2ccc3occc3c2)cc(OC)c1OC` here?
Answer: 288 nM

Question: Which IC50 (CCRF-CEM) does the source give for `COc1cc(OC)cc(C(=O)c2ccc3c(ccn3C)c2)c1` here?
Answer: 1690 nM

Question: With `COc1ccc(C(=O)c2ccc3c(ccn3C)c2)c(OC)c1` as the molecule, how does the IC50 (CCRF-CEM) read?
Answer: 102 nM

Question: And the IC50 (MCF7)?
Answer: 85 nM

Question: What about the IC50 (Bel-7402) of the same molecule?
Answer: 44 nM

Question: What about the IC50 (MOLT-3) of the same molecule?
Answer: 24 nM

Question: What about the IC50 (PC-3) of the same molecule?
Answer: 203 nM

Question: And the IC50 [1]?
Answer: 118 nM

Question: What about the IC50 (DU-145) of the same molecule?
Answer: 34 nM

Question: What does the source list for `CCn1c2ccccc2c2cc(NS(=O)(=O)c3cc(OC)c(OC)c(OC)c3)ccc21`?
Answer: IC50 (CCRF-CEM): 56 nM; IC50 (MCF7): 89 nM; IC50 (Bel-7402): 201 nM; IC50 (MOLT-3): 20 nM; IC50 (PC-3): 201 nM; IC50 [1]: 89 nM; IC50 (DU-145): 603 nM

Question: With `COc1cc(C(=O)c2ccc3[nH]ccc3c2)cc(OC)c1OC` as the molecule, how does the IC50 (CCRF-CEM) read?
Answer: 225 nM

Question: With `COc1ccc(C(=O)c2ccc3c(ccn3C)c2)cc1` as the molecule, how does the IC50 (CCRF-CEM) read?
Answer: 1130 nM

Question: With `COc1ccc(C(=O)c2ccc3c(ccn3C)c2)cc1OC` as the molecule, how does the IC50 (CCRF-CEM) read?
Answer: 1690 nM

Question: Which IC50 (CCRF-CEM) does the source give for `CCn1c2ccccc2c2cc(C(=O)c3ccc(OC)nc3OC)ccc21` here?
Answer: 555 nM

Question: For `COc1cc(C(=O)c2ccc3c(ccn3C)c2)cc(OC)c1OC`, which IC50 (CCRF-CEM) is on record?
Answer: 18 nM

Question: What about the IC50 (MCF7) of the same molecule?
Answer: 9.2 nM

Question: And the IC50 (Bel-7402)?
Answer: 21 nM

Question: What about the IC50 (MOLT-3) of the same molecule?
Answer: 18 nM

Question: And the IC50 (PC-3)?
Answer: 25 nM

Question: And the IC50 [1]?
Answer: 15 nM

Question: And the IC50 (DU-145)?
Answer: 26 nM

Question: With `CCn1c2ccccc2c2cc(NS(=O)(=O)c3cc(OC)ccc3OC)ccc21` as the molecule, how does the IC50 (CCRF-CEM) read?
Answer: 61 nM

Question: With `COc1ccc(C(=O)c2ccc3c(ccn3C)c2)c(OC)n1` as the molecule, how does the IC50 (CCRF-CEM) read?
Answer: 1010 nM

Question: Which IC50 (CCRF-CEM) does the source give for `CCn1c2ccccc2c2cc(C(O)c3cc(OC)c(OC)c(OC)c3)ccc21` (centres undefined) here?
Answer: 192 nM

Question: Which IC50 [1] does the source give for `COc1ccc(/C=C\c2cc(OC)c(OC)c(OC)c2)cc1O` [COMBRETASTATIN A4] here?
Answer: 2.5 nM

Question: With `COc1cc([C@@H]2c3cc4c(cc3C(O)[C@H]3COC(=O)[C@H]23)OCO4)cc(OC)c1OC` (single isomer, unassigned) [PODOFILOX] as the molecule, how does the IC50 [1] read?
Answer: 12 nM

Question: For `CCn1c2ccccc2c2cc(NS(=O)(=O)c3ccc(OC)cc3OC)ccc21`, which IC50 (CCRF-CEM) is on record?
Answer: 57 nM

Question: With `CCn1c2ccccc2c2cc(C(=O)c3cc(OC)c(OC)c(OC)c3)ccc21` as the molecule, how does the IC50 (CCRF-CEM) read?
Answer: 90 nM

Question: What about the IC50 (MCF7) of the same molecule?
Answer: 26 nM

Question: And the IC50 (Bel-7402)?
Answer: 90 nM

Question: And the IC50 (MOLT-3)?
Answer: 51 nM

Question: What about the IC50 (PC-3) of the same molecule?
Answer: 103 nM

Question: What about the IC50 [1] of the same molecule?
Answer: 21 nM

Question: And the IC50 (DU-145)?
Answer: 39 nM

Question: And the Activity (Tubulin (Homo sapiens) [2])?
Answer: Dose-dependent effect

Question: Which IC50 (CCRF-CEM) does the source give for `COc1cc(C(=O)c2cccc3ccn(C)c23)cc(OC)c1OC` here?
Answer: 307 nM

Question: What does the source list for `COc1cc(C(=O)c2ccc3ccn(C)c3c2)cc(OC)c1OC`?
Answer: IC50 (CCRF-CEM): 30 nM; IC50 (MCF7): 24 nM; IC50 (Bel-7402): 27 nM; IC50 (MOLT-3): 18 nM; IC50 (PC-3): 75 nM; IC50 [1]: 27 nM; IC50 (DU-145): 75 nM

Question: With `COc1cc(C(=O)c2ccc3sccc3c2)cc(OC)c1OC` as the molecule, how does the IC50 (CCRF-CEM) read?
Answer: 303 nM

Question: For `COc1cc(C(O)c2ccc3c(ccn3C)c2)cc(OC)c1OC` (centres undefined), which IC50 (CCRF-CEM) is on record?
Answer: 59 nM

Question: And the IC50 (MCF7)?
Answer: 44 nM

Question: And the IC50 (Bel-7402)?
Answer: 88 nM

Question: And the IC50 (MOLT-3)?
Answer: 38 nM

Question: And the IC50 (PC-3)?
Answer: 117 nM

Question: And the IC50 [1]?
Answer: 59 nM

Question: And the IC50 (DU-145)?
Answer: 103 nM

Question: With `CC[C@]1(O)C[C@H]2CN(CCc3c([nH]c4ccccc34)[C@@](C(=O)OC)(c3cc4c(cc3OC)N(C=O)[C@H]3[C@@](O)(C(=O)OC)[C@H](OC(C)=O)[C@]5(CC)C=CCN6CC[C@]43[C@@H]65)C2)C1` as the molecule, how does the inhibition (Tubulin (Homo sapiens) [3]) read?
Answer: 87%

Question: Which IC50 (CCRF-CEM) does the source give for `COc1ccc(OC)c(C(=O)c2ccc3c(ccn3C)c2)c1` here?
Answer: 2370 nM
